Source: PubChem BioAssay
PAFAH1B3 inh – PAFAH1B3 (human) inhibition; inhibition, % at 3.39 µM; AID 492972; Q15102; recombinant PAFAH1B3, FP-rhodamine probe, fluorescence polarization; actives 0.28% (n = 340,000);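 active = inhibition above the screen-wide average of all tested compounds plus 3 SD, cut at about 25% in these data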;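 also: 0% = enzyme with DMSO only and 100% = wells lacking PAFAH1B3 protein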
PAFAH2 inh – PAFAH2 (human) inhibition. inhibition, % at 3.39 µM. Q99487. recombinant PAFAH2, FP-rhodamine activity probe, fluorescence polarization. AID 492956. actives 0.99% (n = 340,000);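 active = inhibition above the mean over all tested compounds plus 3 SD, cut at about 30% in these data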;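 also: inhibitors block probe labeling of enzyme so polarization drops; 0% = enzyme with DMSO and 100% = wells lacking PAFAH2 protein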
PAFAH1B2 FP inh – blocks human PAF acetylhydrolase 1b catalytic subunit 2; P68402; recombinant PAFAH1B2, FP-rhodamine activity probe, fluorescence polarization; inhibition, % at 3.39 µM; actives 1.2% (n = 340,000);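 active = inhibition above the mean of all tested compounds plus 3 SD, cut at about 24% in these data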;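 also: 0% = enzyme with DMSO and 100% = wells lacking PAFAH1B2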
PREPL inhibitor – human PREPL enzyme inhibition | recombinant PREPL, fluorescence polarization activity-based probe | inhibition, % at 5.96 µM | actives 0.68% (n = 320,000); in the data active = inhibition above about 43%;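 also: 0% = enzyme with DMSO and 100% = wells lacking enzyme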
pPAFAH FP inh – pPAFAH (human) enzyme inhibition. Q13093. inhibition, % at 3.39 µM. AID 463082. recombinant pPAFAH, FP-rhodamine probe fluorescence polarization. actives 1.5% (n = 330,000);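 active = inhibition above the mean inhibition across the screen plus 3 SD, cut at about 25% in these data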;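 also: inhibitors block binding of the rhodamine activity-based probe so polarization drops; 0% = enzyme with DMSO and 100% = wells lacking pPAFAH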
Target sequence (Q13093 whole entry, looked up): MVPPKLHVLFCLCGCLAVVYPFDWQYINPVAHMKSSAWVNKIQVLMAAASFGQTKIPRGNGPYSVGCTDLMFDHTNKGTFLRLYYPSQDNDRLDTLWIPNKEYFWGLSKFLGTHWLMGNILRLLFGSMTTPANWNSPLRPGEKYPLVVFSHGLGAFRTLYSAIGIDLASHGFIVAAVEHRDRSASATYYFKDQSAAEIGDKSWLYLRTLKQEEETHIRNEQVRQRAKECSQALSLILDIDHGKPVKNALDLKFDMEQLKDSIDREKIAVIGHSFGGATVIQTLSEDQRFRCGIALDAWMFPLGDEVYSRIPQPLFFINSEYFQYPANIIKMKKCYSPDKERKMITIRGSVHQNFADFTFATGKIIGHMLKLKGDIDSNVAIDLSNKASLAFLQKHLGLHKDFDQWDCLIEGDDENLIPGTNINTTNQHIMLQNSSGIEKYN
Apaf-1 inh – inhibitors of human Apaf-1 apoptosome; O14727; reconstituted apoptosome caspase-3 activity, DEVD-Rh110 fluorescence; inhibition, % at 20 µM; actives 0.71% (n = 330,000); active = inhibition of at least 40% at 20 µM;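 also: plate controls were DMSO wells for no effect and DEVD-CHO caspase inhibitor wells for full effect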
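Assay system: Apoptosome proteins | Medium: pH 7.5 Hepes buffer with CHAPS, BSA, DTT | Also added: Cytochrome c and DEVD-Rh110 substrate | Times: 30 min plus 50 min, RT | Detection: Rhodamine 110 fluorescence at Ex 480/Em 540 nm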
* = called active by the depositor; nt = not tested or not shown. In the library only some 3.5% were active in any assay of this set; here they are far more common.

SMILES	PAFAH1B3 inh	PAFAH2 inh	PAFAH1B2 FP inh	PREPL inhibitor	pPAFAH FP inh	Apaf-1 inh
CC1CCCCN1S(=O)(=O)c1ccc(C(=O)N(CCCN(C)C)c2nc3ccc(Br)cc3s2)cc1 (centres undefined)	5	-3	4	-10	1	67*
CC(C)n1cc(CN2CCCC(CO)(Cc3cccc(Cl)c3)C2)cn1 (centres undefined)	3	0	4	-6	6	3
COc1ccccc1C(=O)NCCC(=O)Nc1ccc(S(=O)(=O)N2CC(C)CC(C)C2)cc1 (centres undefined)	-3	-3	-1	-3	0	18
Cc1n[nH]c(=S)n1/N=C/c1ccc(OCc2ccc(Cl)cc2)cc1	6	10	28*	34	5	13
O=C1CSC(c2ccc(Cl)cc2)N1c1cccnc1 (centres undefined)	5	7	25*	8	0	-9
N#Cc1ccccc1OCCCN1CCC(Cc2ccccc2)CC1	5	3	5	-3	6	-1
CCn1c(CNC(=O)c2cc(OC)c(OC)c(OC)c2)cc2ccccc21	7	4	-3	-7	-8	-3
O=C(Nc1nncs1)c1cccc(S(=O)(=O)N2CCCC2)c1	15	4	3	-14	5	2
COc1cc(C(c2c(C)[nH][nH]c2=O)c2c(C)[nH][nH]c2=O)ccc1OCc1ccc([N+](=O)[O-])cc1	8	1	26*	19	11	13
CCN(CC(=O)NCc1ccc(Cl)cc1)C(=O)CSc1ccc(Br)cc1	3	11	26*	-36	9	22
O=C(c1cc(-c2ccccc2O)on1)N1CCc2ccccc2C1	7	-3	3	-31	2	8
O=C(COC(=O)c1cccnc1Cl)NCc1cccs1	-5	1	5	-2	10	-7
C=CCC1(CC=C)CCCN1C(=O)c1cc(COc2ccccc2SC)on1	1	1	4	-2	-3	25
Cc1cccc(C(=O)N/N=C2\CS(=O)(=O)N(C)c3ccsc32)c1	4	2	-2	8	8	-23
O=C(CSc1ccccc1)N/N=C/c1ccccc1O	4	14	27*	-39	4	-7
COc1cc(C(=O)OCC(=O)N2CCC(C)CC2)cc2c1OCCO2	6	12	9	3	3	1
CCCCOC(=O)Nc1nnc(CCc2ccccc2)s1	4	-1	7	-2	26*	15
Cc1cc2c(cc1S(=O)(=O)NCCc1ccccc1)NC(=O)CO2	8	7	29*	-13	6	10
CCN(CC(=O)NCc1cccs1)C(=O)c1cc(Br)ccc1O	7	4	1	-4	-4	14
CCc1ccc(NC(=O)CSc2nc(=O)n(CCN(C)C)c3c2CCCC3)cc1	9	-3	1	25	0	6
CCC(=O)c1ccc(OCC(=O)NCC2COc3ccccc3O2)cc1 (centres undefined)	6	2	2	-9	2	-2
COc1ccc(NS(=O)(=O)c2cccc(NC(=O)c3ccccn3)c2)cc1	-2	0	-1	-6	26*	-6
CSC1=NSC2=NC(=O)/C(=C/c3coc4ccc(O)cc4c3=O)C(=N)N12	11	12	18	11	29*	-12
Cc1ccc(CS(=O)(=O)Cc2ccc(C(=O)NCc3ccco3)o2)cc1	0	3	1	2	34*	-26
Cc1ccc(S(=O)(=O)Nc2ccc(S(=O)(=O)NCC3CCCO3)cc2)cc1 (centres undefined)	1	1	43*	-2	3	2
SMILES	PAFAH1B3 inh	PAFAH2 inh	PAFAH1B2 FP inh	PREPL inhibitor	pPAFAH FP inh	Apaf-1 inh
C[C@H]1COC(=O)[C@@H](Cc2ccc(F)cc2)CC/C=C/C[C@@H](CC(=O)N(CCO)Cc2ccccc2)C(=O)N1	4	2	26*	33	4	22
COc1ccc(N2CCN(c3nc4c(c(=O)[nH]c(=O)n4C)n3Cc3cccc(C)c3)CC2)cc1	0	0	2	51*	9	21
O=[N+]([O-])c1ccc(-c2ccc(C=Nc3cccc4ccccc34)o2)cc1	6	1	0	34	4	46*
COc1cccc(NC(=O)CN(C)C(=O)c2cc(-c3ccccc3)nn2-c2ccccc2)c1	1	0	3	-15	2	13
COC(=O)Nc1ccc(S(=O)(=O)N2CCC(C)CC2)cc1	-5	9	25*	-2	-6	-23
O=S(=O)(NCC(c1ccc2c(c1)OCO2)N1CCOCC1)c1ccc(Br)cc1 (centres undefined)	3	-2	25*	11	8	-3
Cc1cccc(OCC(=O)OC(C)C(=O)Nc2ccc(S(=O)(=O)N3CCCCC3)cc2)c1 (centres undefined)	2	-9	-1	12	13	17
O=C(Cc1ccccc1)NCC(=O)OCC(=O)c1ccc(Cl)cc1	6	-3	10	-2	2	-15
NC(=O)c1nsc(C(=O)N(c2ccc3c(c2)OCO3)C(C(=O)NCC2CCCO2)c2ccc(F)cc2)c1N (centres undefined)	10	3	1	-4	3	14
Cc1cc(C2=CC(=O)C[C@H](c3ccc4c(c3)OCO4)C2)ccc1F	13	-4	0	-17	6	7
Cn1c(=O)oc2cc(S(=O)(=O)N3CCC(N4CCCCC4)CC3)ccc21	10	-4	3	2	3	-1
COc1cccc(C(=O)Nc2ccc3nc(N4CCN(c5ncccn5)CC4)cc(C)c3c2)c1OC	nt	nt	nt	-2	82*	31
COc1ccc(NS(=O)(=O)c2cccc(C(=O)NCC(c3ccco3)N3CCCCC3)c2)cc1 (centres undefined)	4	4	1	-4	31*	11
N#Cc1cnc(NOCc2ccc(Cl)cc2)nc1	5	-5	3	13	-2	-13
Cc1cc(Cl)ccc1OCCCC(=O)NNC(=O)c1ccccc1O	15	2	13	18	29*	6
O=c1cc2oc3cc(O)c(O)cc3c(-c3ccccc3O)c-2cc1O	-62	42*	27*	nt	nt	nt
COc1cccc(NC(=O)CCC(=O)Nc2cc(OC)c(NC(=O)c3cccs3)cc2OC)c1	-3	10	2	nt	nt	6
NNC(=O)c1ccc(COc2ccc(Br)cc2)o1	-1	1	25*	-6	1	11
Cc1ccc(C(=O)OCC(=O)Nc2ccc3[nH]c(=O)[nH]c3c2)cc1S(=O)(=O)N1CCOCC1	2	2	-1	14	2	3
CCN(CC)c1ccc(NC(=O)CN(C)Cc2cccs2)cc1	6	7	4	6	26*	16
COC(=O)c1cc(S(=O)(=O)N2CCOCC2)c(Cl)cc1N1CCOCC1	2	2	0	2	4	-19
O=C(C1CCN(S(=O)(=O)N2CCOCC2)CC1)N1CCN(c2ccc(F)cc2)CC1	-1	-1	2	11	0	2
CC(Oc1ccccc1)C(=O)Nc1nnc(S(=O)(=O)Nc2ccccc2)s1 (centres undefined)	7	5	10	-2	29*	7
CCSc1cc(N2CCCC2)nc(-c2ccc(Cl)cc2)n1	-8	-9	-2	8	-6	2
